The IC50 is the concentration at which inhibition is half-maximal.

The results in this text go back to paper PMC3780561 (Molecular cancer therapeutics, 2013).

This test concerns NSCLC cell lines (A549, H23 and H358). The test is described as follows: Cell viability, modified MTT assay, 24 h. The format is cell-based, human. The note with it: read-out: 24 h-IC50. A digest of the protocol: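 ATCC-sourced A549 (p53 wild-type), H23 (p53-mutant) and H358 (p53-null) cells were grown per ATCC. Viability after 24 h exposure to test compound or sulindac metabolites was measured by modified MTT assay. 24-h IC50 was derived from viability curves.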

Like-named read-outs stand apart in the source and are kept apart here.

For the molecule `CSc1ccc(/C=C2/C(C)=C(CC(=O)O)c3cc(F)ccc32)cc1` [sulindac sulfide], the concentration for half-maximal inhibition (IC50) (Homo sapiens, 24 h) is 159 to 222 µM.

Consider `CC1=C(CC(=O)O)c2cc(F)ccc2/C1=C\c1ccc(S(C)(=O)=O)cc1` [sulindac sulfone], for which the IC50 (range among A549, H23 and H358 cells) lay within 566 to 1900 µM.

`CC1=C(CC(=O)O)c2cc(F)ccc2/C1=C\c1ccc([S+](C)[O-])cc1` (stereo not drawn) [sulindac]: the IC50 (Homo sapiens, 24 h) was above 1000 µM.
